Reference: article PMC12642897 (Journal of Enzyme Inhibition and Medicinal Chemistry, 2025)

Tests used:
rat maltase = conditions: read-out: IC50 against rat maltase; ref 44 (Barber's review); cited from earlier work
rat sucrase = conditions: read-out: IC50 against rat sucrase; ref 44 (Barber's review); cited from earlier work
PTP1B [1] = biological target: T1, PTP1B (Homo sapiens, UniProt P18031); assay: PTP1B inhibition assay; assay type: biochemical; conditions: PTP1B IC50, isolated compounds and positive control; tested 1 to 100 µM
T1 sequence (P18031 1-435): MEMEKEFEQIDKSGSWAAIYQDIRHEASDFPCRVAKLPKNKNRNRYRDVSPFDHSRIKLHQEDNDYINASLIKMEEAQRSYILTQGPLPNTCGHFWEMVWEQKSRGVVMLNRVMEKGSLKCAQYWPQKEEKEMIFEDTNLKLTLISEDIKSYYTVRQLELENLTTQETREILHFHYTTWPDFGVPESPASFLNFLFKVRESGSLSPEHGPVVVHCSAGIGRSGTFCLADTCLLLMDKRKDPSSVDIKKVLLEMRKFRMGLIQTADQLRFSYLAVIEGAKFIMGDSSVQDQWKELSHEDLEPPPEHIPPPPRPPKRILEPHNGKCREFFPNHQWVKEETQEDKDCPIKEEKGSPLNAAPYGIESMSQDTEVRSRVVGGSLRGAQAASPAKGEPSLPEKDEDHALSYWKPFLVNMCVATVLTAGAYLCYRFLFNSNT

PTP1B [2] = biological target: T1, PTP1B; assay: PTP1B enzyme kinetic analysis; assay type: biochemical; conditions: for Ki: PTP1B Ki value, secondary plot
Method in brief: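 Human recombinant PTP1B in 50 mM citrate buffer (pH 6.0) with 0.1 M NaCl, 1 mM EDTA and 1 mM DTT. Test compound at 2, 4, 10 and 12 µM was crossed with p-NPP at 0.5, 1 and 2 mM. Enzyme plus inhibitor preincubated 10 min at 37 °C, then substrate added for 20 min at 37 °C. NaOH stop, A405. Lineweaver–Burk for mode; secondary plots for Kic/Kiu.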

α-glucosidase = α-glucosidase (Saccharomyces cerevisiae, UniProt P53341); assay: α-Glucosidase enzyme kinetic analysis; assay type: biochemical; conditions: Lineweaver–Burk plot
Sequence of α-glucosidase (P53341 whole entry): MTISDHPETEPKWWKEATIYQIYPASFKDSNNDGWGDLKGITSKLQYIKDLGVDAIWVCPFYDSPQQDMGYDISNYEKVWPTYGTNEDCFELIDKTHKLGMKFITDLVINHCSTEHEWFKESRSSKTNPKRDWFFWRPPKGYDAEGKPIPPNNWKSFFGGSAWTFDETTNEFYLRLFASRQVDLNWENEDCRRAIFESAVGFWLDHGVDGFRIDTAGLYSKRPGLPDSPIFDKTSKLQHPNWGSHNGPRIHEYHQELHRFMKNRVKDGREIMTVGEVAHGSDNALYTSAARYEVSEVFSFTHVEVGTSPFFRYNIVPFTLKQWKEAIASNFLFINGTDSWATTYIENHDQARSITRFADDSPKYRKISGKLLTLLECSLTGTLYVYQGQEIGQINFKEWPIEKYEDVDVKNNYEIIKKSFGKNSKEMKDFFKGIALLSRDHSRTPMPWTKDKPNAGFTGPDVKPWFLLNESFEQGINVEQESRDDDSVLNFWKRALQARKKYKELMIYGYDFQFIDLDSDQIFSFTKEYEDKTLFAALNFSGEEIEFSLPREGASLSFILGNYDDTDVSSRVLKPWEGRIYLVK
Method in brief: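 Yeast (S. cerevisiae) α-glucosidase in phosphate buffer, pH 6.8. p-NPG at 0.625, 1.25 and 2.5 mM was crossed with four concentrations of each test compound (sets of 7–40, 20–80 or 2–12 µM). Incubated 10 min at 37 °C, stopped with 0.2 M Na₂CO₃, read at 405 nm. Lineweaver–Burk plots assign inhibition mode.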

[3] = biological target: α-glucosidase enzyme from Saccharomyces cerevisiae (Saccharomyces cerevisiae, UniProt P53341); assay: α-Glucosidase inhibition assay; assay type: biochemical
Sequence of α-glucosidase enzyme from Saccharomyces cerevisiae (P53341 whole entry): as above

Row | SMILES | IC50 (rat maltase) [µM] | IC50 (rat sucrase) [µM] | IC50 (PTP1B [1]) [µM] | PTP1B Inhibition type (PTP1B [2]; Lineweaver–Burk plot) | Ki (PTP1B [2]; Kic) [µM] | Ki (PTP1B [2]; Kiu) [µM] | α-glucosidase Inhibition type (α-glucosidase) | IC50 [3] [µM] | α-glucosidase potency relative to acarbose ([3]; ratio of IC50 values)
1 | O=c1c(O)c(-c2ccc(O)c(O)c2)oc2cc(O)cc(O)c12 [quercetin] | 281 | > 400 | – | – | – | – | – | – | –
2 | O=c1oc(-c2ccc(O)c(O)c2)cc2cccc(O)c12 [Compound 12, Thunberginol A] | – | – | 8 ± 1.1 | mixed-type | 12.2 | 5.5 | Uncompetitive | 3.4 ± 0.2 | over 70 times
